CSN deneddyl inh = blocks human CSN-mediated cullin deneddylation; Q92905; inhibition, % at 12.5 µM; 360,000 tested, 0.38% active; Purified CSN, SCF-Nedd8-OG deneddylation, fluorescence polarization;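 active = pattern-corrected inhibition above about 35%, with an unprinted fluorescence ratio check between 0.5 and 1.5, limit read from the data, passing the limit was not always enough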;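 note: 0% = enzyme with substrate and 100% = substrate without enzyme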
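Material: purified human Csn5 enzyme expressed in HEK293T cells / Medium: Tris buffer pH 7.5, NaCl, DTT, Tween-20, trehalose, ovalbumin / Compound dosing: 12.5 µM single point / Schedule: 90 min incubation of compound, enzyme and substrate at room temperature / Signal: fluorescence polarization of the substrate / Control set: no-enzyme wells high, enzyme-with-substrate wells low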
Neddyl block = cullin neddylation inhibition; 360,000 tested, 0.58% active; TR-FRET cullin neddylation, biochemical; inhibition, % at 25 µM; P61081+Q13564; in the data active = inhibition above about 36%
TPT1 inh = blocks Candida albicans tRNA 2'-phosphotransferase; inhibition, % at 5 µM; recombinant caTPT1, FP RNA substrate dephosphorylation; 300,000 tested, 0.81% active; AID 1962;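 active = inhibition above the mean of all tested compounds plus 3 SD, set per screening campaign, cut at about 24% in these data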;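 note: plate controls were DMSO alone for no effect and ferristatin control at 100 nM for full effect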
Rpn11 block = blocks the human proteasome subunit Rpn11; human 26S proteasome, Ub4-pepOG fluorescence polarization; 20S core pre-blocked with epoxomicin; inhibition, % at 20 µM; 360,000 tested, 0.59% active; O00487;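 active = inhibition at 20 µM, scaled to each plate's controls, above about 33%, limit read from the data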
HNF4A DNA FP = change in binding of human HNF4 alpha to DNA; HNF4a-FITC DNA binding, fluorescence polarization, 1 h; activity change, % at 10 µM; AID 1224865; 360,000 tested, 0.3% active; P41235; in the data active = activity change above about 30%, passing the limit was not always enough
Rin1-Abl PPI inh = human Rin1-Abl interaction inhibition | 360,000 tested, 0.4% active | TR-FRET Rin1/Abl binding, biochemical | P00519+Q13671 | inhibition, % at 7.35 µM; in the data active = inhibition above about 5%, passing the limit was not always enough
Target sequence (P00519 whole entry, looked up): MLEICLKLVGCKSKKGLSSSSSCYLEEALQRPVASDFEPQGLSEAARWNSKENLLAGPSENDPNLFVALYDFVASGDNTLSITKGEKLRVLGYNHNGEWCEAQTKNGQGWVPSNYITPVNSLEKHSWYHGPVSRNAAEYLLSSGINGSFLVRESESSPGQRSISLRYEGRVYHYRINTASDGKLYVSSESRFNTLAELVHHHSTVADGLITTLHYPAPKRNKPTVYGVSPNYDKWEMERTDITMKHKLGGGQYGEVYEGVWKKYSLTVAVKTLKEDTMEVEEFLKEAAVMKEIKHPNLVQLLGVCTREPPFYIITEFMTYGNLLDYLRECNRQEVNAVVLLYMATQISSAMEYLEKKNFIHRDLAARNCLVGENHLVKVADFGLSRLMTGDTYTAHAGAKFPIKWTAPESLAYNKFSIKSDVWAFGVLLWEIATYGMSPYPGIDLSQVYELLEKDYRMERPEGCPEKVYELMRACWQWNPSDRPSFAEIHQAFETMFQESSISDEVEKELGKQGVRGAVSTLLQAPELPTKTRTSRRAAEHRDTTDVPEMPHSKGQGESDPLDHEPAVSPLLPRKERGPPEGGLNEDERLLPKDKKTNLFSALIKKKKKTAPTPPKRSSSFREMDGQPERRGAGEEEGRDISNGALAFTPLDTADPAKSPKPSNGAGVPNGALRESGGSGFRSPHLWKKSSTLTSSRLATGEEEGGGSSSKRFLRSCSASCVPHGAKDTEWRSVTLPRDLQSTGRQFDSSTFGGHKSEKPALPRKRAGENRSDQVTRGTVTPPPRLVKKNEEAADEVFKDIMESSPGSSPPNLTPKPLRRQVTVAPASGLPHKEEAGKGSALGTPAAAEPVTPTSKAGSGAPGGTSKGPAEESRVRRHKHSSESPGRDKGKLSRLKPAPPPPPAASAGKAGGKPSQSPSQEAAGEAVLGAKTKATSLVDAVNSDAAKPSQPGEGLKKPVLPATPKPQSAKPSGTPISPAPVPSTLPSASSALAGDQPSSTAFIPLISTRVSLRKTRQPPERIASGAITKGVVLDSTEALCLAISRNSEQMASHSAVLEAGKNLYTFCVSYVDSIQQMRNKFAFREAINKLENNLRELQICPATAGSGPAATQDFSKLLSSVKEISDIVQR
Target sequence (Q13671 whole entry, looked up): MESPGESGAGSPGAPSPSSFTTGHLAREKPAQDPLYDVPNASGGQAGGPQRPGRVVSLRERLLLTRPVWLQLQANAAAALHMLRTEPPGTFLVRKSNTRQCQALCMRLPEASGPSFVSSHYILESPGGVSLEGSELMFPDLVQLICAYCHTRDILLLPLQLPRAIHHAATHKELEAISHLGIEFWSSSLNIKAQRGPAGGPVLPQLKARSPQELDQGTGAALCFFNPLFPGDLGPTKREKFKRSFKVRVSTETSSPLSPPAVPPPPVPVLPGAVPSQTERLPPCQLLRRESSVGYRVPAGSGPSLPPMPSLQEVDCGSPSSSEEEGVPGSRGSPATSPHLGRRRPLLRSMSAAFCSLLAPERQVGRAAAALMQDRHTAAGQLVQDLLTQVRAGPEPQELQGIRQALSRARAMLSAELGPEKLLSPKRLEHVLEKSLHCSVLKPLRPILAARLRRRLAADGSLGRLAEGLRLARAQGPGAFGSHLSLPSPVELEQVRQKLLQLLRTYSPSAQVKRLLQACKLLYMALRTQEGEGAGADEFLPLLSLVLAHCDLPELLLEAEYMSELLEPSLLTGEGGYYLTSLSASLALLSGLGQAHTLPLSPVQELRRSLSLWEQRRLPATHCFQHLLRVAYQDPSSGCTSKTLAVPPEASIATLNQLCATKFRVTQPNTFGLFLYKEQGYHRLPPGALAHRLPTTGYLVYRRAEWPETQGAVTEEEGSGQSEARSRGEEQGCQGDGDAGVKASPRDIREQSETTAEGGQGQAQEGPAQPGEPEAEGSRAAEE
caTPT1 confirm = confirmation of Candida albicans TPT1 inhibitors; shares compounds with TPT1 inh; recombinant caTPT1, fluorescence polarization, RNase T1 coupled; inhibition, % at 5 µM; 2,400 tested, 74% active; AID 2149;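 active = inhibition above the primary screen limit, the mean inhibition of all tested compounds plus 3 SD, cut at about 25% in these data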
RNase T1 inh = blocks Aspergillus oryzae RNase T1, a TPT1 counter-screen. shares compounds with TPT1 inh. RNase T1 cleavage, fluorescence polarization, 1536-well. inhibition, % at 5 µM. 2,400 tested, 83% active. AID 2153;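 active = inhibition above the solvent-only control well mean plus 3 SD, limit set per screening run, cut at about 23% in these data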;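 note: plate controls were DMSO wells with enzyme for no effect and wells without RNase T1 for full effect; inhibitors block cleavage so intact labeled substrate keeps polarization high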
An asterisk follows results filed as active; i = inactive; x = not tested or not shown; + = active, no number. Most compounds without a hit are left out; they make up all but 2.4% or so of the library.

SMILES | CSN deneddyl inh | Neddyl block | TPT1 inh | Rpn11 block | HNF4A DNA FP | Rin1-Abl PPI inh | caTPT1 confirm | RNase T1 inh
Cc1ccc2c(cnn2C(=O)CCC(=O)N2CCCCC2)c1 | -1 | -6 | -3 | -4 | -2 | 0 | x | x
Oc1[nH]c(=S)sc1/C=C1\C(c2ccccc2)=Nc2ccccc21 | 24 | -35 | 138* | x | 95* | -5 | 130* | 136*
C[C@@]12C(=O)N(Cc3ccccc3)CC(=O)N1[C@H](/C=C/c1ccccc1)[C@@H]1C(=O)N(c3ccccc3)C(=O)[C@@H]12 | x | x | 1 | x | x | x | x | x
N#CC(=Cc1ccncc1)c1ccccc1 | 1 | -16 | x | 1 | -3 | 2 | x | x
Cc1cc2nc(CO)[nH]c2cc1C | 1 | 0 | -2 | 0 | 4 | -1 | x | x
CCC1CCc2c(sc(N)c2C(N)=O)C1 (configuration not stated) | 1 | 14 | 7 | 10 | 2 | 2 | x | x
O=C(O)CCn1c(CO)nc2ccccc21 | -7 | 6 | -2 | -3 | -4 | -4 | x | x
Cc1nc2ccccc2c2oc(C(=O)N3CCN(C4CCCCC4)CC3)cc12 | 1 | 1 | -8 | 3 | 0 | -2 | x | x
COc1ccccc1COC(=O)N/C=C/c1ccco1 | -2 | 1 | 42* | 29 | 17 | 1 | 20 | 25*
O=C1CC(=O)N(CCNc2ncc(C(F)(F)F)cc2Cl)C(=O)N1 | 79 | -11 | 38* | 19 | 17 | -1 | 23 | 39*
CCCCNC(=O)C1c2ccccc2OCC(=O)N1CC(F)(F)F (configuration not stated) | 5 | 0 | x | x | -1 | x | x | x
Cc1cccc(C)c1C(O)c1ncc(-c2ccccc2C(F)(F)F)[nH]1 (configuration not stated) | -3 | 4 | x | 0 | 0 | 0 | x | x
Cc1ccsc1C1NC(=O)c2c(sc3c2CCN(C)C3)N1 (configuration not stated) | 18 | 13 | 61* | 27 | 16 | -10 | 56* | 65*
Cc1[nH]c2ccccc2c1/C=C(\C#N)C(=O)NCc1ccccc1 | 6 | 3 | 31* | 14 | 12 | -1 | 41* | 49*
Clc1ccc(Nc2ncn[nH]2)c(Cl)c1 | -9 | 0 | -2 | -1 | 2 | 4 | x | x
O=C1NC(=S)S/C1=C\c1ccc(SCc2ccccc2)o1 | 69 | -3 | 47* | 84* | 35* | 4 | 46* | 65*
CCOC(=O)c1c(-c2ccccc2)csc1/N=C/C1C(=O)CCCC1=O | -1 | 8 | 114* | 4 | 3 | -1 | 21 | 33*
COCCNc1nc(-c2cc(C)n(CCc3ccc(OC)cc3)c2C)cs1 | 8 | -12 | 48* | 15 | 5 | 4 | 10 | 16
C=CCn1ccc(=NC=C(C#N)C#N)c2ccccc21 | -1 | -22 | 31* | 36 | 13 | -7 | 45* | 57*
COc1cc2cccc(OC)c(=O)c2c(O)c1OC | 5 | -18 | -1 | -3 | 5 | -4 | x | x
COc1ccc(C(CNC(=O)c2ccco2)N2CCOCC2)cc1 (configuration not stated) | -1 | -27 | x | 7 | -3 | 3 | x | x
CCN1CCc2c(sc(NC(=S)NC(=O)c3ccco3)c2C(N)=O)C1 | 9 | 29 | 33* | 28 | 12 | -6 | 32* | 42*
Cc1ccsc1/C=C1/SC(=O)N(CC(=O)N2CCOCC2)C1=O | 2 | -33 | 70* | 1 | -2 | -4 | 6 | 9
CCC(CC)=N/N=C/c1c(O)n(CC)c2cc(C3=NNC(=O)CC3)ccc12 | 1 | 11 | 64* | 10 | 11 | -2 | 44* | 56*
CN(c1ccccc1)S(=O)(=O)c1cccc(NC(=O)CN2CCCc3ccccc32)c1 | 5 | -9 | 37* | 32 | 10 | -2 | 25* | 37*
SMILES | CSN deneddyl inh | Neddyl block | TPT1 inh | Rpn11 block | HNF4A DNA FP | Rin1-Abl PPI inh | caTPT1 confirm | RNase T1 inh
Cc1ccc(CC(=O)CCc2ccccc2)cc1 | -1 | -7 | 34* | -2 | 3 | 1 | 5 | 5
OC[C@@H]1CN(Cc2ccc(-c3ccccc3)cc2)C[C@H](n2cnc3c(NCc4ccc(F)cc4)ncnc32)O1 | 5 | -2 | x | -3 | 0 | 1 | x | x
C/C(=N\Nc1ccc([N+](=O)[O-])cc1)c1ccc2c(c1)OCO2 | 9 | -4 | 57* | 1 | 15 | -1 | 53* | 65*
Cc1ccc(C2C(C#N)=C(N)SC(N)=C2C#N)c(C)c1 | -69 | i | 152* | x | 142 | -8 | 79* | 90*
CCOC(=O)c1c(NC(=O)CCS(=O)(=O)c2ccccc2)sc2c1CCN(C)C2 | 18 | -52 | 35* | 8 | 21 | -11 | 21 | 28*
Cc1cc(C)c(NC(=O)Cn2nnc(C(=O)NCCc3ccccc3)c2N)c(C)c1 | 8 | 4 | -4 | 5 | -1 | 1 | x | x
CS(=O)(=O)N1CC2CCCN2c2cc(C(F)(F)F)ccc21 (configuration not stated) | -2 | 2 | 28* | 13 | 4 | 0 | 10 | 14
CCC(CC)C1C(C#N)=C(N)SC(N)=C1C#N | 2 | -22 | 39* | 24 | 8 | 0 | 15 | 15
Cc1ccc(C(=O)/C=C/c2cn(CN3CCN(C)CC3)c3ccccc23)cc1 | 2 | 21 | 12 | 16 | 5 | -1 | x | x
CCN1CCN(Cc2c(O)ccc3c2O/C(=C\C=C\c2ccccc2OC)C3=O)CC1 | 29 | x | 53* | x | 47* | -2 | 64* | 68*
COc1cc(/C=C2/C(=O)CNC2=O)ccc1O | 12 | 3 | 30* | 22 | 3 | -7 | 55* | 77*
N#Cc1ccsc1NC(=O)c1cccc(-n2cnnn2)c1 | 38* | -30 | 48* | x | 42* | -1 | 51* | 64*
COc1ccc(C(=O)c2ccc(OC)c(OC)c2)cc1 | 0 | -30 | -4 | 0 | -5 | -3 | x | x
Cc1ccccc1OCCn1cc(/C=C(\C#N)C(=O)NCc2ccco2)c2ccccc21 | 0 | x | 0 | 25 | 1 | 1 | x | x
COc1ccccc1C(=O)N=Nc1c(O)[nH]c2ccc([N+](=O)[O-])cc12 | 0 | 1 | x | 5 | -2 | 2 | x | x

Screens deposited in PubChem by several laboratories.
